The values below come from ChEMBL document CHEMBL1122179, “1-(alkylamino)isochromans: hypotensives with peripheral and central activities” (J Med Chem, 1982).

Active and inactive are the calls of the source. The rule behind the calls is not given here.

Assay [1] has as its system Rattus norvegicus. The assay can be described thus: Delta BP refers to oral hypotensive activity of compound which is evaluated at 4 hr and 24 hr in restrained, normotensive conscious rats at a dose of 50 mg/kg. On the set-up: dose 50 mg/kg. The class given is functional, organism-based. Put shortly:
(§1)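 Female Sprague-Dawley rats, normotensive, restrained in a towel. Blood pressure was read directly via chronic indwelling aortic cannulas exteriorized at the nape, before and 4 and 24 h after an oral dose suspended in carboxymethylcellulose (10 mL/kg). Values from two animals were averaged at each time; a mean change of at least 5 mmHg was taken as significant (p < 0.05).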

Assay [2] concerns Rattus norvegicus. The assay can be described thus: Delta BP refers to oral hypotensive activity of compound which is evaluated at 4 hr and 24 hr in restrained, normotensive conscious rats at a dose of 50 mg/kg; -18/-28. In kind it is functional. Put shortly: as §1
Assay [3] concerns Rattus norvegicus. The assay can be described thus: Delta BP refers to oral hypotensive activity of compound which is evaluated at 4 hr and 24 hr in restrained, normotensive conscious rats at a dose of 15 mg/kg; -8/-10. The class given is functional. Put shortly:
as §1

The subject of assay [4] is Rattus norvegicus. Kind of assay: Delta BP refers to oral hypotensive activity of compound which is evaluated at 4 hr and 24 hr in restrained, normotensive conscious rats at a dose of 50 mg/kg; -16/-14. The class given is functional. Put shortly:
as §1

In assay [5] the test system is Rattus norvegicus. The assay can be described thus: Delta BP refers to oral hypotensive activity of compound which is evaluated at 4 hr and 24 hr in restrained, normotensive conscious rats at a dose of 50 mg/kg; -16/-26. The class given is functional. In a few lines:
as §1

The test system of assay [6] is Rattus norvegicus. Kind of assay: Delta BP refers to oral hypotensive activity of compound which is evaluated at 4 hr and 24 hr in restrained, normotensive conscious rats at a dose of 50 mg/kg; -3/-1. The class given is functional. Put shortly:
as §1

In assay [7] the test system is Rattus norvegicus. Kind of assay: Delta BP refers to oral hypotensive activity of compound which is evaluated at 4 hr and 24 hr in restrained, normotensive conscious rats at a dose of 50 mg/kg; -19/-21. In kind it is functional. Put shortly:
as §1

Assay [8] deals with Rattus norvegicus. The assay can be described thus: Delta BP refers to oral hypotensive activity of compound which is evaluated at 4 hr and 24 hr in restrained, normotensive conscious rats at a dose of 50 mg/kg; -19/-9. The class given is functional. In a few lines:
as §1

The subject of assay [9] is Rattus norvegicus. The assay can be described thus: Delta BP refers to oral hypotensive activity of compound which is evaluated at 4 hr and 24 hr in restrained, normotensive conscious rats at a dose of 50 mg/kg; 2/2. The class given is functional. In a few lines:
as §1

The subject of assay [10] is Rattus norvegicus. The assay can be described thus: Delta BP refers to oral hypotensive activity of compound which is evaluated at 4 hr and 24 hr in restrained, normotensive conscious rats at a dose of 50 mg/kg; -2/2. In kind it is functional. Put shortly: as §1
Assay [11] relates to Rattus norvegicus. Kind of assay: Delta BP refers to oral hypotensive activity of compound which is evaluated at 4 hr and 24 hr in restrained, normotensive conscious rats at a dose of 50 mg/kg; -15/3. The class given is functional. Put shortly:
as §1

Assay [12] relates to Rattus norvegicus. Kind of assay: Delta BP refers to oral hypotensive activity of compound which is evaluated at 4 hr and 24 hr in restrained, normotensive conscious rats at a dose of 50 mg/kg; -17/-16. The class given is functional. In a few lines: as §1
Assay [13] concerns Rattus norvegicus. The assay can be described thus: Delta BP refers to oral hypotensive activity of compound which is evaluated at 4 hr and 24 hr in restrained, normotensive conscious rats at a dose of 50 mg/kg; -13/-19. The class given is functional. In a few lines:
as §1

Assay [14] has as its system Rattus norvegicus. The assay can be described thus: Delta BP refers to oral hypotensive activity of compound which is evaluated at 4 hr and 24 hr in restrained, normotensive conscious rats at a dose of 50 mg/kg; 0/-1. The class given is functional. Put shortly:
as §1

In assay [15] the test system is Rattus norvegicus. The assay can be described thus: Delta BP refers to oral hypotensive activity of compound which is evaluated at 4 hr and 24 hr in restrained, normotensive conscious rats at a dose of 50 mg/kg; -8/-1. In kind it is functional. Put shortly: as §1
In assay [16] the test system is Rattus norvegicus. Kind of assay: Delta BP refers to oral hypotensive activity of compound which is evaluated at 4 hr and 24 hr in restrained, normotensive conscious rats at a dose of 50 mg/kg; 0/-14. In kind it is functional. In a few lines: as §1
For assay [17], the system named is Rattus norvegicus. The assay can be described thus: Delta BP refers to oral hypotensive activity of compound which is evaluated at 4 hr and 24 hr in restrained, normotensive conscious rats at a dose of 50 mg/kg; 3/2. In kind it is functional. Put shortly:
as §1

On to `COc1cc2c(cc1OC)C(C)(CCN1CCN(c3cccc(C(F)(F)F)c3)CC1)OCC2` (stereo not drawn), for which, in assay [1], the Delta blood pressure entry was “inactive”.

As for `COc1cc2c(cc1OC)C(C)(C)COC2CCN1CCN(c2ccccc2C)CC1` (stereo not drawn), the Delta blood pressure is -18 mmHg in assay [2] and -8 mmHg in [3].

Consider `COc1cc2c(cc1OC)C(C)(CCN1CCN(c3cccc(Cl)c3)CC1)OCC2` (stereo not drawn), for which, in assay [1], the Delta blood pressure entry is “inactive”. On to `COc1cc2c(cc1OC)C(C)(C)COC2CCN1CCN(c2ccccc2)CC1` (stereo not drawn), for which the Delta blood pressure in assay [4] is -16 mmHg. In the case of `COc1cc2c(cc1OC)C(C)(CCN1CCN(c3ccc(F)cc3)CC1)OCC2` (stereo not drawn), the Delta blood pressure in assay [5] is on record as -16 mmHg. For `COc1cc2c(cc1OC)C(C)(C)COC2CCN1CCN(c2ccccc2OC)CC1` (stereo not drawn), the Delta blood pressure result in assay [1] was “inactive”. In assay [6], `COc1cc2c(cc1OC)C(C)(CCN1CCN(c3ccccc3Cl)CC1)OCC2` (stereo not drawn) registered a Delta blood pressure of -3 mmHg. With `COc1cc2c(cc1OC)C(C)(C)COC2CCN1CCN(c2ccccn2)CC1` (stereo not drawn), in [1], the Delta blood pressure entry was “inactive”. In assay [7], `COc1cc2c(cc1OC)C(CCN1CCN(c3ccc(Cl)cc3)CC1)OCC2` (stereo not drawn) yielded a Delta blood pressure of -19 mmHg. In assay [8], `COc1cc2c(cc1OC)C(CCN1CCN(c3ccccc3C)CC1)OCC2` (stereo not drawn) returned a Delta blood pressure of -19 mmHg. On to `COc1cc2c(cc1OC)C(CCN1CCN(c3ccccc3Cl)CC1)OC(C)(C)C2` (stereo not drawn), for which, in [1], the Delta blood pressure result was “inactive”. `COc1cc2c(cc1OC)C(CN1CCN(c3cccc(C(F)(F)F)c3)CC1)OCC2` (stereo not drawn) gave a Delta blood pressure in assay [9] of 2 mmHg. In assay [10], `COc1cc2c(cc1OC)C(CCN1CCN(c3cccc(C(F)(F)F)c3)CC1)OCC2` (stereo not drawn) gave a Delta blood pressure of -2 mmHg. With `COc1cc2c(cc1OC)C(CCCN1CCN(c3cccc(C(F)(F)F)c3)CC1)(c1ccc(F)cc1)OCC2` (stereo not drawn), the Delta blood pressure result in assay [1] was “inactive”.

In turn, `COc1cc2c(cc1OC)C(CCCN1CCN(c3ccccn3)CC1)(c1ccc(F)cc1)OCC2` (stereo not drawn) gave a Delta blood pressure in assay [7] of -19 mmHg.

For the compound `COc1cc2c(cc1OC)C(CCN1CCN(c3ccccc3OC)CC1)OC(C)(C)C2` (stereo not drawn), the Delta blood pressure in assay [11] is on record as -15 mmHg; in assay [12] it was -17 mmHg.

For `COc1cc2c(cc1OC)C(CN1CCN(c3ccc(Cl)cc3)CC1)OCC2` (stereo not drawn), the Delta blood pressure in assay [13] is -13 mmHg. As to `COc1cc2c(cc1OC)C(C)(C)COC2CCN1CCN(c2cccc(C(F)(F)F)c2)CC1` (stereo not drawn), the Delta blood pressure in assay [14] stood at 0 mmHg. `COc1cc2c(cc1OC)C(C)(CCCN1CCN(c3ccc(Cl)cc3)CC1)OCC2` (stereo not drawn): in [15], the Delta blood pressure is -8 mmHg. In the case of `COc1cc2c(cc1OC)C(C)(C)COC2CCN1CCN(c2ccc(F)cc2)CC1` (stereo not drawn), the Delta blood pressure result in assay [1] was “inactive”. Still for that read-out and setting: the entry for `COc1cc2c(cc1OC)C(CCCN1CCN(c3ccccc3Cl)CC1)(c1ccc(F)cc1)OCC2` (stereo not drawn) is “inactive”; for `COc1cc2c(cc1OC)C(CCN1CCN(c3ccccc3OC)CC1)OCC2` (stereo not drawn) it is “inactive”; for `COc1cc2c(cc1OC)C(CN1CCN(c3cccc(Cl)c3)CC1)OCC2` (stereo not drawn) it is “inactive”. The same measure, in the same setting: under `COc1cc2c(cc1OC)C(C)(CCCN1CCN(c3cccc(C(F)(F)F)c3)CC1)OCC2` (stereo not drawn) stands “inactive”. On to `COc1cc2c(cc1OC)C(CN1CCN(c3ccc(F)cc3)CC1)OCC2` (stereo not drawn), for which, in [16], the Delta blood pressure worked out at 0 mmHg.

`COc1cc2c(cc1OC)C(CCN1CCN(c3ccccc3Cl)CC1)OCC2` (stereo not drawn) returned a Delta blood pressure in assay [17] of 3 mmHg.
